For 2 compounds, IC50 results are on record in PMC8485830 (ChemistryOpen, 2021).

Test in all cases: activity assay, unused NAD+ converted to a fluorescent compound
What all share (assay type): biochemical

In assay [1] the target is T1, PARP16 (Homo sapiens, UniProt Q8N5Y8).
T1 sequence (Q8N5Y8 5-279 limits assumed): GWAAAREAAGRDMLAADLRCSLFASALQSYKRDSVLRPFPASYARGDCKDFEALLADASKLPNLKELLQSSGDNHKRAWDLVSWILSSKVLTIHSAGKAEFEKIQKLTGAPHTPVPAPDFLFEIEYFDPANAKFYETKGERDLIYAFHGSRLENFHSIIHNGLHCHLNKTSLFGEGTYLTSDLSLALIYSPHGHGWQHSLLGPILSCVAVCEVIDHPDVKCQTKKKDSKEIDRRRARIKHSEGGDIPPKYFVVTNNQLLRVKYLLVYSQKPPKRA
The essentials: (§1)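 Human PARP12 or PARP16 carrying an N-terminal His tag was expressed in E. coli Rosetta2 (DE3) in autoinduction TB medium, overnight at 18 °C. It was purified by Ni-affinity and size-exclusion chromatography, then the His tag was cleaved with TEV protease. Unused NAD+ was converted to a fluorescent compound. Test compound was given in half-log dilutions, in quadruplicate. IC50 came from a four-variable sigmoidal dose–response fit.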

In assay [2] the target is T2, PARP3 (Homo sapiens, UniProt Q9Y6F1).
T2 sequence (Q9Y6F1 1-533): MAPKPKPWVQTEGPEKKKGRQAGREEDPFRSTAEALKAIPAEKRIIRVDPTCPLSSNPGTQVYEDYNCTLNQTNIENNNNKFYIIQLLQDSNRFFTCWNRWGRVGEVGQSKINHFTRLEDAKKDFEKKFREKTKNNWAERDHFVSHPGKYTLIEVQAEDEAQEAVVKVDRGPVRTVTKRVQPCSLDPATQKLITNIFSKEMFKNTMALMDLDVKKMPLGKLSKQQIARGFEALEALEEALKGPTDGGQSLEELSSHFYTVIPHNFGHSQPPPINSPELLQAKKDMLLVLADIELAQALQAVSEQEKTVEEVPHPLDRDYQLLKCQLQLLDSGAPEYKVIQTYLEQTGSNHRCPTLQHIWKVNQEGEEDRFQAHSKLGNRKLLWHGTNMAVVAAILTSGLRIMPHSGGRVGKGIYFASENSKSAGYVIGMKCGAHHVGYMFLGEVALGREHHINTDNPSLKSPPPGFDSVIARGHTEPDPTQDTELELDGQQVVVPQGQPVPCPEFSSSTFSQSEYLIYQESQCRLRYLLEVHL
A digest of the protocol:
(§2)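 PARP3 or PARP4 was expressed as an N-terminal His-tag construct in E. coli Rosetta2 (DE3) in autoinduction TB medium, overnight at 18 °C. It was purified by Ni-affinity followed by size-exclusion chromatography. Activity was read by converting residual NAD+ to a fluorescent product. Inhibitor was tested as half-log dilutions, with reactions in quadruplicate. IC50 was fitted with a four-variable sigmoidal dose–response curve.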

The target of assay [3] is T3, PARP12 (Homo sapiens, UniProt Q9H0J9).
T3 sequence (Q9H0J9 489-684 limits assumed): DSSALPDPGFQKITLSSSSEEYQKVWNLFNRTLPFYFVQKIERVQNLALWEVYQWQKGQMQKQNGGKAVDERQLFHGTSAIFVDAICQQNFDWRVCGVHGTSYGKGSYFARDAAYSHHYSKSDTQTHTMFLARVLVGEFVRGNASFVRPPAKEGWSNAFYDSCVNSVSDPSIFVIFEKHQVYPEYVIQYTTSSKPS
A digest of the protocol: as §1

Assay [4] addresses T4, PARP4 (Homo sapiens, UniProt Q9UKK3).
T4 sequence (Q9UKK3 242-573 limits assumed): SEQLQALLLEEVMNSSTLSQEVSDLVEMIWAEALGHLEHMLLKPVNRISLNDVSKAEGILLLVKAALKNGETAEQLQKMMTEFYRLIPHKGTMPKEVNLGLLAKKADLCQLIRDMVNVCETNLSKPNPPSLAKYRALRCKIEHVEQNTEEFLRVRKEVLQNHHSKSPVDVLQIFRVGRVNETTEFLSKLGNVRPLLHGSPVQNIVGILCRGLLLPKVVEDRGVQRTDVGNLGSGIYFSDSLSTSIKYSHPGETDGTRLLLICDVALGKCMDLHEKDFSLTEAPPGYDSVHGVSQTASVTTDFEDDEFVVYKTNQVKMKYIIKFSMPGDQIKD
A digest of the protocol:
as §2

Usually IC50 stands for the midpoint of a concentration-inhibition curve. Low readings indicate higher potency, high ones lower potency. Consider `N#Cc1ccc(Oc2ccc(C(N)=O)cc2)cc1` [compound 10, 4‐(4‐cyanophenoxy)benzamide], for which the half-maximal inhibitory concentration (IC50) is > 10 µM in assay [1], > 100 µM in assay [2], > 10 µM in assay [3] and > 100 µM in assay [4].

As to `NC(=O)c1ccc(Oc2cccc(C(N)=O)c2)cc1` [compound 20, 3‐(4‐carbamoylphenoxy)benzamide], the IC50 in assay [1] was > 10 µM; in assay [2] it was > 100 µM; in assay [3] it was > 10 µM; in assay [4] it was 7 µM.
